The results in this text go back to ChEMBL document CHEMBL1129355, “Synthesis of 3 beta-aryl-8-azabicyclo[3.2.1]octanes with high binding affinities and selectivities for the serotonin transporter site” (J Med Chem, 1996).

A value given as a limit tells only on which side of the number the result lay.

Experiment [1] has as its target Monoamine transporters; serotonin & dopamine (Rattus norvegicus) (UniProt P31652+P23977). The experiment is described as follows: Relative affinity for dopamine and Serotonin transporters. It is filed as protein assay. The procedure, abridged: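 Ratio of DAT IC50 ([125I]RTI-55, rat striatum) to SERT Ki ([3H]paroxetine, rat frontal cortex), each from displacement curves of 7-10 concentrations. Triplicate runs, at least three experiments.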

For experiment [2], the target named is Norepinephrine transporter (Rattus norvegicus, UniProt Q9WTR4). In words: Displacement of [3H]-nisoxatine from Norepinephrine transporter of rat forebrain membrane. Format: tissue-based, Brain.
Norepinephrine transporter, sequence (Q9WTR4 whole entry): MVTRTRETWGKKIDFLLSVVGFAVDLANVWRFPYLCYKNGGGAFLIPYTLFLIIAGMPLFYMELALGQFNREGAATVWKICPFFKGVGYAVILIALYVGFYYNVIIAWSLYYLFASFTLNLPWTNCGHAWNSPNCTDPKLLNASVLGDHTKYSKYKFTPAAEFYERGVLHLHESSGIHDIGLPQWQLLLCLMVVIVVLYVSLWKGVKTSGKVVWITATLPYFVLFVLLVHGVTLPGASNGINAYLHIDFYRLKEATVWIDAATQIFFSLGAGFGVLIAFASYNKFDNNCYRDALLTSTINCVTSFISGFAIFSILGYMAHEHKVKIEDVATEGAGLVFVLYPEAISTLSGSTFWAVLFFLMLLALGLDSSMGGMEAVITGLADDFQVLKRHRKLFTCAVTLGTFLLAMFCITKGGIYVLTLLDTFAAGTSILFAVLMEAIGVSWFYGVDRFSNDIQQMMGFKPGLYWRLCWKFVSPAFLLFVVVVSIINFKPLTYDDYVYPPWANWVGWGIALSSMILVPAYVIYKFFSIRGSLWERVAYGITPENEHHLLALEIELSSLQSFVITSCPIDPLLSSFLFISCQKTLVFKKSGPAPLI
In experiment [3] the target is Sodium-dependent dopamine transporter (Rattus norvegicus, UniProt P23977). The experiment is described as follows: Displacement of [125I]RTI-55 from dopamine transporter of rat brain membranes. Format: cell membranes, Membrane. Put shortly: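 Rat striatal membranes (0.5 mg original wet weight) with 10 pM [125I]RTI-55. Nonspecific binding defined with a 1 μM tropane analog. Displacement curves used 7-10 unlabeled-analog concentrations. IC50 was reported because binding is multiphasic. Mean ± SEM of at least three experiments, each in triplicate.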
Sodium-dependent dopamine transporter, sequence (P23977 whole entry): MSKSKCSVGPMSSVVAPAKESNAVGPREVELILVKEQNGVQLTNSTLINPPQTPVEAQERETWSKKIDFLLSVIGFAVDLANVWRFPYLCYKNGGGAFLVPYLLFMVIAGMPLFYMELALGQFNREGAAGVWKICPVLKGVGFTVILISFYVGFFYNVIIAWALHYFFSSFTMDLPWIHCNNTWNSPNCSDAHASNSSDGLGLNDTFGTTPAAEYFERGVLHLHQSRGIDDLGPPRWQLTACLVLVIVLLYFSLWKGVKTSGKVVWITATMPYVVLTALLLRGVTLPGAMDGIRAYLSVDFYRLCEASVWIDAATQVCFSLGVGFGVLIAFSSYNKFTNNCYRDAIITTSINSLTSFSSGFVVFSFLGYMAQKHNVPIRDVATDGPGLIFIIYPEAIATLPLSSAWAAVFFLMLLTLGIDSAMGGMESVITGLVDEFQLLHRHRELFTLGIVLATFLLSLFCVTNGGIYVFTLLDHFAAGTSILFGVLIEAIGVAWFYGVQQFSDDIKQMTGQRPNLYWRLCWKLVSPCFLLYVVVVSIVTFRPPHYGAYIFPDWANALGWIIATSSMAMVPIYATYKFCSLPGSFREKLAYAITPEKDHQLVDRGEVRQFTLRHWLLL
Background: Loss of bound radioactivity is the signal in a displacement assay; it reports binding, not function.

In experiment [4] the target is Sodium-dependent serotonin transporter (Rattus norvegicus, UniProt P31652). In words: Displacement of [3H]paroxetine from Serotonin transporter of rat frontal cortex membrane. It is filed as tissue-based. The procedure, abridged: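 Rat frontal cortex membranes (50 mg original wet weight) with 0.4 nM [3H]paroxetine. Nonspecific binding defined with 10 μM fluoxetine. Displacement curves used 7-10 unlabeled-analog concentrations. Ki came from the Cheng-Prusoff equation. Mean ± SEM of at least three experiments, each in triplicate.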
Sodium-dependent serotonin transporter, sequence (P31652 whole entry): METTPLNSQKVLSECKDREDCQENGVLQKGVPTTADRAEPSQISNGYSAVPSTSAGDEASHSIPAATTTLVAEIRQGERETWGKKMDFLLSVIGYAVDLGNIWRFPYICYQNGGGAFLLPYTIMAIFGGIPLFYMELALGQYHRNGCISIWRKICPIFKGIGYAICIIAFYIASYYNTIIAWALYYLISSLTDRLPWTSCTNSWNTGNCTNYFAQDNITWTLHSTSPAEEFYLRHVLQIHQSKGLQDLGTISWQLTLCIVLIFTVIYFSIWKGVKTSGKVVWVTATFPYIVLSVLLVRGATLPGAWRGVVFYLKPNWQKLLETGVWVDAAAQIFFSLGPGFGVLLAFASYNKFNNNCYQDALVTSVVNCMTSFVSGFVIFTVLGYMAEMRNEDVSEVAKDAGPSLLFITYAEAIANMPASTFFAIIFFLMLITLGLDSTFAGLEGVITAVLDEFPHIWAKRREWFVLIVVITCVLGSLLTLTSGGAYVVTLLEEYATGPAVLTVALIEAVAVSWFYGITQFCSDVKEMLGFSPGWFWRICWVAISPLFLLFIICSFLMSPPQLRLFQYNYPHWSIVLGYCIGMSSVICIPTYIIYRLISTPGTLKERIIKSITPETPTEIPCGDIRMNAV

Monoamine transporters; serotonin & dopamine (Rattus norvegicus), sequence (P23977 whole entry, looked up): as the sequence (P23977 whole entry) above
Monoamine transporters; serotonin & dopamine (Rattus norvegicus), sequence (P31652 whole entry, looked up): as the sequence (P31652 whole entry) above

With `C=Cc1ccc(C2CC3CCC(C2C(=O)CC)N3C)cc1` (configuration not stated), the Ratio in experiment [1] was determined as 0.28. The inhibitory constant (Ki) turned out to be 0.078 µM in experiment [2] and 0.0032 µM in experiment [4]. Besides, the IC50 in experiment [3] is 0.0009 µM.
The like results for `CCC(=O)C1C2CCC(CC1c1ccc(C(CC)CC)cc1)N2` (configuration not stated) were, in that order, 1.27, 5.1 µM, 0.15 µM and 0.19 µM.
For `CCC(=O)C1C(c2ccc(C3CCCCC3)cc2)CC2CCC1N2C` (configuration not stated), in that order: 3.3, above 10 µM, 0.097 µM and 0.32 µM.
The like results for `CCC(=O)C1C2CCC(CC1c1ccc(C(C)C)cc1)N2` (configuration not stated) were, in that order, 72, 0.15 µM, 0.0053 µM and 0.54 µM.
As to `C=C(C)c1ccc(C2CC3CCC(C2C(=O)CC)N3C)cc1` (configuration not stated), the Ratio in experiment [1] was found to be 8.8. For the same molecule, the inhibitory constant (Ki) came out at 0.794 µM in experiment [2] and 0.00082 µM in experiment [4]. Further, in experiment [3], the IC50 amounted to 0.0072 µM.
The like results for `CCC(=O)C1C2CCC(CC1c1ccc(C)cc1)N2` (configuration not stated) were, in that order, 0.25, 0.0055 µM, 0.019 µM and 0.0047 µM.
`CCC(=O)C1C(c2ccc(C(CC)CC)cc2)CC2CCC1N2C` (configuration not stated): the Ratio in experiment [1] is 0.5. Besides, the inhibition constant Ki was above 10 µM in experiment [2] and 0.54 µM in experiment [4]. In addition, the half-inhibitory concentration (IC50) in experiment [3] was 0.27 µM.
As for `CCC(=O)C1C2CCC(CC1c1ccc(C3CCCCC3)cc1)N2` (configuration not stated), the Ratio in experiment [1] turned out to be 5.8. For the same molecule, the Ki turned out to be 4.3 µM in experiment [2] and 0.085 µM in experiment [4]. For the same molecule, the IC50 in experiment [3] is 0.49 µM.
With `CCC(=O)C1C2CCC(CC1c1ccc3ccccc3c1)N2` (configuration not stated), the Ki in experiment [2] was found to be 0.44 µM; in experiment [4], 0.00022 µM. Also, the IC50 in experiment [3] amounted to 0.036 µM.
For `C=C(C)c1ccc(C2CC3CCC(N3)C2C(=O)CC)cc1` (configuration not stated), the Ratio in experiment [1] amounted to 150. The inhibition constant (Ki) in experiment [2] was determined as 0.094 µM; in experiment [4] it was 0.00011 µM. The IC50 in experiment [3] amounted to 0.016 µM.
`CCC(=O)C1C(c2ccc3ccccc3c2)CC2CCC1N2C` (configuration not stated): the Ratio in experiment [1] stood at 0.31. For the same molecule, in experiment [2], the inhibitory constant (Ki) came to 0.0029 µM.
Consider `C=Cc1ccc(C2CC3CCC(N3)C2C(=O)CC)cc1` (configuration not stated), for which the Ratio in experiment [1] was 4.7. The Ki stood at 0.0109 µM in experiment [2] and 0.00032 µM in experiment [4]. In experiment [3], this molecule came in with an IC50 of 0.0015 µM.
As to `CCC(=O)C1C(c2ccc(C)cc2)CC2CCC1N2C` (configuration not stated), in experiment [1], the Ratio came out at 0.063. The molecule also yielded a Ki in experiment [2] of 0.16 µM.

As usually defined, the Ki is a measure of affinity in units of concentration, obtained from inhibition or displacement. Read a high Ki as lower affinity. As a reminder, the IC50 is the concentration at which inhibition is half-maximal. Low values mean inhibition by little substance, high ones a need for much substance.
